Test results taken from publication PMC3674249 (Nature Communications, 2013).
Entries after “also recorded” stand apart in the source; their conditions may differ.

What was measured:
ChEH [1] = biological target: T1, ChEH (Homo sapiens, UniProt Q15125+Q9UBM7); test: ChEH activity in whole MCF-7 cells; type: cell-based; details: for IC50 of ChEH inhibition, fold higher than DDA / ChEH inhibition (in words): MCF-7 cells
Procedure, shortened: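 Whole MCF-7 cells were grown in RPMI with 5% FBS. Conversion to [14C]-CT was resolved by TLC and quantified by densitometry. IC50 came from dose–response curves, as mean±s.e.m. of three independent experiments.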

ChEH [2] = details: microsomes from rat liver; cited from earlier work
ChEH [3] = biological target: T2, ChEH (Mus musculus, UniProt O88455+P70245); test: ChEH activity in murine mammary TSA cells; type: cell-based
T2 sequence (P70245 1-230): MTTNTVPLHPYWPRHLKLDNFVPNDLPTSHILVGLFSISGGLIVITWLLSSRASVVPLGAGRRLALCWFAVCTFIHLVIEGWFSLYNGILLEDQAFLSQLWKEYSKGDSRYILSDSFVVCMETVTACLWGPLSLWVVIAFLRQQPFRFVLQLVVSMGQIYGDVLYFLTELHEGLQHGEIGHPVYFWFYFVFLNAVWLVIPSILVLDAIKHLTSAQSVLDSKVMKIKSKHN
T2 sequence (O88455 1-471): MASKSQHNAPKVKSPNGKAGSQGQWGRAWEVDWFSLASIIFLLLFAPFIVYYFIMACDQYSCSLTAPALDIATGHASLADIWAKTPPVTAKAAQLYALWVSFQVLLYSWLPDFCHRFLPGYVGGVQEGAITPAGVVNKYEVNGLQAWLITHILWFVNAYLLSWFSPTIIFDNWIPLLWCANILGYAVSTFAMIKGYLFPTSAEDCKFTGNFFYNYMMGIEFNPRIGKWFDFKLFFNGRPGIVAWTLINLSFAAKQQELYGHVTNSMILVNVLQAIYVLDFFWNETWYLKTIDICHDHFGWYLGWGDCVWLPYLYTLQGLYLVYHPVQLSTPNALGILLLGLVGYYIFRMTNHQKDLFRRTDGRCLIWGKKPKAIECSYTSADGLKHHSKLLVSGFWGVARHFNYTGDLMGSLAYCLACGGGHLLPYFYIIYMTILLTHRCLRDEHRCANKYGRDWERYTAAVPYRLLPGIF

ChEH [4] = biological target: T1, ChEH; test: ChEH activity in human melanoma SK-Mel-28 cells; type: cell-based
ChEH [5] = biological target: T2, ChEH; test: ChEH activity in murine melanoma B16F10 cells; type: cell-based
ChEH [6] = biological target: T1, ChEH; test: Modality of ChEH inhibition in MCF-7 cell extracts; type: biochemical; details: MCF-7 cell extracts, 0.5, 1 and 5 μM DDA; Km increased, Vmax unchanged
Human sEH = biological target: T3, Human sEH (Homo sapiens, UniProt P34913); test: sEH activity assay; type: biochemical
T3 sequence (P34913 1-555): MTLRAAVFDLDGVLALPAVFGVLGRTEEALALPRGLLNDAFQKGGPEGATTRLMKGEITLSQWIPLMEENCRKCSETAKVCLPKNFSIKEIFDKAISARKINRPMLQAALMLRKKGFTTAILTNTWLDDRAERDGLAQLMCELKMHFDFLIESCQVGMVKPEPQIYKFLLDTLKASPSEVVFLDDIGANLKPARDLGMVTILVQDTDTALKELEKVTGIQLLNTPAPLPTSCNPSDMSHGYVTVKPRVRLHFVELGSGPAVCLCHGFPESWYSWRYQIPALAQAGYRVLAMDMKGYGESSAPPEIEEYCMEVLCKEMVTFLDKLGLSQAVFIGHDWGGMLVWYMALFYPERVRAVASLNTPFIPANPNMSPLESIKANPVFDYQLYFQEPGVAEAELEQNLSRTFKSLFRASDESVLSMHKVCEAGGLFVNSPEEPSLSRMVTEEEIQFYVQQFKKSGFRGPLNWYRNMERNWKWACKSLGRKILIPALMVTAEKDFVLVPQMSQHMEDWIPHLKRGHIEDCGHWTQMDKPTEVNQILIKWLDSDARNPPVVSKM

rat mEH = biological target: T4, rat mEH (Rattus norvegicus, UniProt P07687); test: mEH activity assay; type: biochemical
T4 sequence (P07687 1-455): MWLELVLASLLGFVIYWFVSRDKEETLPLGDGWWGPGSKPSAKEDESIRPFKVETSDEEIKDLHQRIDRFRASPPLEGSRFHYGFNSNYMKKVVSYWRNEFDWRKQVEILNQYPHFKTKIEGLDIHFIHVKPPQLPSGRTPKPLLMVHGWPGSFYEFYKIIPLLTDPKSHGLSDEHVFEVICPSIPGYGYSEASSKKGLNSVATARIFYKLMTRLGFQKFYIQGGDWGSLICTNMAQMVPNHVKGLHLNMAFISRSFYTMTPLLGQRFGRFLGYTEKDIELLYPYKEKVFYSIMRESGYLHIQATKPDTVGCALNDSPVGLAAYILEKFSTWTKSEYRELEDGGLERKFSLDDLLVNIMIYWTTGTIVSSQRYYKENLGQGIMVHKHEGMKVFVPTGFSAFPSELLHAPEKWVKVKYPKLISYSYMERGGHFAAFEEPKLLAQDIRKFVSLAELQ

ER = test: ER-dependent transcriptional activity; type: cell-based, human; details: MELN cells; for inhibition of luciferase stimulation by E2 (ER antagonism): with 10 nM E2, Tam 1 μM
B16F10 melanoma tumours = B16F10 melanoma tumours implanted s.c. into immunocompetent mice; type: in vivo, mouse
Procedure, shortened: (§1)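 Female mice, 6–8 weeks old, held specific-pathogen-free after 2 weeks quarantine. Strains were C57BL/6 for B16F10 and BALB/c for TS/A. 35,000 exponentially growing cells in 150 μl PBS were implanted s.c. into the flank. Dosing was s.c. every 5 days from implantation day, with a s.c. vehicle control (n=10 per group). Survival was by Kaplan–Meier with log-rank test.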

TS/A mammary tumours = TS/A mammary tumours implanted s.c. into immunocompetent mice; type: in vivo, mouse
Procedure, shortened: as §1

B16F10 cells = test: B16F10 cell differentiation in vitro; type: cell-based, mouse; details: 24 h
TS/A cells = test: TS/A cell differentiation in vitro; type: cell-based, mouse; details: 24 h
mouse brain homogenate = test: DDA neosynthesis assay; type: biochemical; details: 2 μM [14C]-5,6α-EC, His 0.5–200 μM, 37 °C, 10 min
[7] = B16F10, treated every 5 days from day of implantation, DDA 0.37 μg kg−1 s.c.
[8] = TS/A tumours, DDA 3.7 μg kg−1, 30 days

T1 sequence (Q15125 whole entry): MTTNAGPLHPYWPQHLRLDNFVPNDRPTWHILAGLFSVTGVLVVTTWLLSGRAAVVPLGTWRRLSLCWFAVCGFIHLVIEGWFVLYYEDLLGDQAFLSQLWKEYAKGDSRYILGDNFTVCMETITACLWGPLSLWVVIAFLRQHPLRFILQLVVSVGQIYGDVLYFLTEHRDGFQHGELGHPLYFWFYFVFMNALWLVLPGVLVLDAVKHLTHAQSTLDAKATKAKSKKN
T1 sequence (Q9UBM7 whole entry): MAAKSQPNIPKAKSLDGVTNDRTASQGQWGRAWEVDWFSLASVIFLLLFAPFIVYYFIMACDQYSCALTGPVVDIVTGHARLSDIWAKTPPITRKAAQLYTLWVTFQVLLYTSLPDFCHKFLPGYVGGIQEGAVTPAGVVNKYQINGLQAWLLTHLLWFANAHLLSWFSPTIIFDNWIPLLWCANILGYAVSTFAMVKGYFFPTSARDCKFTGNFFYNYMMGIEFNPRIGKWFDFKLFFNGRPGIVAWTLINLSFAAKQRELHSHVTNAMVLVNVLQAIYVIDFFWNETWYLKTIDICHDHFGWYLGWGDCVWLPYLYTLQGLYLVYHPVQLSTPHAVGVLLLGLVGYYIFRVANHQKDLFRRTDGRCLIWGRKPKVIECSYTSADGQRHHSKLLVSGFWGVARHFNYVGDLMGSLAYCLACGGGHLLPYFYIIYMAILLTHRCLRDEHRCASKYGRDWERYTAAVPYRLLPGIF

In the case of `CC(C)CCC[C@@H](C)[C@H]1CC[C@H]2[C@@H]3C(=O)C=C4C[C@@H](O)CC[C@]4(C)[C@H]3CC[C@]12C` [7-ketocholesterol], the IC50 (ChEH [1]) is listed as 5090 ± 1400 nM, the “IC50 of ChEH inhibition, fold higher than DDA” value (ChEH [1]) is listed as 42 fold and the “ChEH inhibition (in words)” value (ChEH [2]) is listed as “inhibited ChEH in microsomes from rat liver”.

In the case of `CC(C)CCC[C@@H](C)[C@H]1CC[C@H]2[C@@H]3[C@H](O)C=C4C[C@@H](O)CC[C@]4(C)[C@H]3CC[C@]12C` [Compound 7α-OHCh, 7α-hydroxycholesterol], the IC50 (ChEH [1]) is given as 12000 ± 2900 nM, the “IC50 of ChEH inhibition, fold higher than DDA” value (ChEH [1]) is given as 100 fold and the “ChEH inhibition (in words)” value (ChEH [2]) is given as “inhibited ChEH in microsomes from rat liver”.

In the case of `C[C@H](CCCC(C)(C)O)[C@H]1CC[C@H]2[C@@H]3CC=C4C[C@@H](O)CC[C@]4(C)[C@H]3CC[C@]12C` [Compound 25-OHCh], the “ChEH inhibition (in words)” value (ChEH [1]) is listed as “unable to inhibit ChEH” and the “ChEH inhibition (in words)” value (ChEH [2]) is listed as “did not inhibit ChEH”.

With `CC(C)CCC[C@@H](C)[C@H]1CC[C@H]2[C@@H]3C[C@@H](n4cncc4CCN)[C@@]4(O)C[C@@H](O)CC[C@]4(C)[C@H]3CC[C@]12C` [Compound C17, 5α-hydroxy-6β-[5-(2-amino-ethyl)-imidazol-1-yl]-cholestan-3β-ol] the “ChEH inhibition (in words)” value (ChEH [1]) was “did not inhibit ChEH activity”, the “ChEH inhibition (in words)” value (ChEH [3]; TSA cells) was “inactive against ChEH” and the “ChEH inhibition (in words)” value (ChEH [4]; SK-Mel-28 cells) was “inactive against ChEH”. For the same compound, the “ChEH inhibition (in words)” value (ChEH [5]; B16F10 cells) was “inactive against ChEH”.

`CC(C)CCC[C@@H](C)[C@H]1CC[C@H]2[C@@H]3C[C@@H](NCCc4c[nH]cn4)[C@@]4(O)C[C@@H](O)CC[C@]4(C)[C@H]3CC[C@]12C` [DDA, 5α-Hydroxy-6β-[2-(1H-imidazol-4-yl)-ethylamino]-cholestan-3β-ol] gave an IC50 (ChEH [1]) of 120 ± 20 nM, an IC50 (ChEH [3]) of 284 ± 70 nM and an IC50 (ChEH [4]) of 72 ± 15 nM. For the same compound, the IC50 (ChEH [5]) was 252 ± 81 nM, the “modality of ChEH inhibition” value (ChEH [6]) was “competitive” and the “sEH inhibition (in words)” value (Human sEH) was “did not inhibit these enzymes; also recorded: not an inhibitor”. For the same compound, the “mEH inhibition (in words)” value (rat mEH) was “did not inhibit these enzymes; also recorded: not an inhibitor”, the “stimulation of luciferase expression (ER agonism)” value (ER; increasing concentrations, without E2) was “did not stimulate the expression of luciferase” and the “inhibition of luciferase stimulation by E2 (ER antagonism)” value (ER) was “did not inhibit luciferase stimulation by 17β-estradiol”. For the same compound, the “survivors at day 50” value (B16F10 melanoma tumours; [7]) was 40%, the “tumour growth vs control” value (B16F10 melanoma tumours; [7]) was “significantly inhibited tumour growth” and the “melanin production in tumour sections (Masson–Fontana)” value (B16F10 melanoma tumours; B16F10 tumours, DDA 3.7 μg kg−1, 23 days) was “increased production of melanin”. The “intra-tumour immune cell infiltration (CD3, CD11c)” value (B16F10 melanoma tumours; B16F10 tumours, DDA 3.7 μg/kg, 23 days) was “increased infiltration of CD3^+ T lymphocytes and CD11c^+ dendritic cells”, the “MFGE8/lactadherin expression in tumour sections (immunohistochemistry)” value (TS/A mammary tumours; [8]) was “increased expression of milk fat globule (MFGE8)/lactadherin” and the “neutral lipid droplets in tumour sections (ORO)” value (TS/A mammary tumours; [8]) was “increased accumulation of neutral lipid droplets”. The “intra-tumour immune cell infiltration (CD3, CD11c)” value (TS/A mammary tumours; TS/A tumours, DDA 3.7 μg/kg, 30 days) was “increased infiltration of CD3^+ T lymphocytes and CD11c^+ dendritic cells”, the “animal survival at day 50” value (TS/A mammary tumours; TS/A, treated every 5 days from day of implantation, DDA 0.37 μg kg−1 s.c.) was 60% and the melanin content (B16F10 cells) was “increased in a concentration-dependent manner up to 2.5 μM DDA”. For the same compound, the tyrosinase activity (B16F10 cells) was “increased activity of tyrosinase”, the “increase in ORO staining of neutral lipid droplets vs vehicle” value (TS/A cells; 1 μM DDA) was 2.4 fold and the “increase in intracellular triglycerides vs vehicle” value (TS/A cells; 1 μM DDA) was 7 fold. The “MFGE8/lactadherin (immunostaining, flow cytometry)” value (TS/A cells; 2.5 μM DDA) was “increased”, the “increase in ORO staining of neutral lipid droplets vs vehicle” value (TS/A cells; 2.5 μM DDA) was 3 fold and the “increase in intracellular triglycerides vs vehicle” value (TS/A cells; 2.5 μM DDA) was 9 fold.

In the case of `NCCc1c[nH]cn1` [His, histamine], the “apparent Vmax of DDA formation” value (mouse brain homogenate) is reported as 0.12±0.04 pmol per mg protein per min.

With `CC/C(=C(\c1ccccc1)c1ccc(OCCN(C)C)cc1)c1ccccc1` [Tam, Tamoxifen, reference compound] the “inhibition of luciferase stimulation by E2 (ER antagonism)” value (ER) was “completely inhibited luciferase expression”.
